Test system: HEK-293T
Assay: Multiplex assay against HEK293T
Assay type: toxicity, cell-based
Settings: human
How it was run: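 Imaging took place on a CQ1 microscope at 37°C and 5% CO2 once compound had been added to live cells stained at seeding with Hoechst33342, BioTracker Green Microtubule Cytoskeleton Dye, MitoTracker Red and Annexin V Alexa Fluor 680. CellPathfinder machine-learning gating classed cells as Hoechst high-intensity objects or normal cells, classed normal cells as having healthy, pyknosed or fragmented nuclei, and classed pyknosed cells as mitotic or apoptotic. Tubulin, mitochondrial-mass and membrane-permeability phenotypes are per cents of the healthy-nucleus cells.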

[1] = 12 h, 1 µM, compound concentration 1 uM, replicate 1
[2] = 12 h, 1 µM, compound concentration 1 uM, replicate 2
[3] = 12 h, 10 µM, compound concentration 10 uM, replicate 1
[4] = 12 h, 10 µM, compound concentration 10 uM, replicate 2
[5] = 24 h, 1 µM, compound concentration 1 uM, replicate 1
[6] = 24 h, 1 µM, compound concentration 1 uM, replicate 2
[7] = 24 h, 10 µM, compound concentration 10 uM, replicate 1
[8] = 24 h, 10 µM, compound concentration 10 uM, replicate 2
[9] = 48 h, 1 µM, compound concentration 1 uM, replicate 1
[10] = 48 h, 1 µM, compound concentration 1 uM, replicate 2
[11] = 48 h, 10 µM, compound concentration 10 uM, replicate 1
[12] = 48 h, 10 µM, compound concentration 10 uM, replicate 2

Question: For `Cc1cnc(-c2cc(N3CCN(C(=O)CCS(C)(=O)=O)CC3)ncc2Cl)c(C)c1`, which “Population Apoptotic (%)” value [1] is on record?
Answer: 29%

Question: And the “Population Fragmented Nuclei (%)” value [1]?
Answer: 6%

Question: What about the “Population Healthy Nuclei (%)” value [1] of the same compound?
Answer: 76%

Question: And the “Population Hoechst High Intensity Objects (%)” value [1]?
Answer: 4%

Question: What about the “Population Membrane Permeable-Phenotype (%)” value [1] of the same compound?
Answer: 0%

Question: What about the “Population Mitochondria Different-Phenotype (%)” value [1] of the same compound?
Answer: 50%

Question: What about the “Population Mitotic Cells (%)” value [1] of the same compound?
Answer: 70%

Question: And the “Population Normal (%)” value [1]?
Answer: 95%

Question: And the “Population Pyknosed Nuclei (%)” value [1]?
Answer: 16%

Question: What about the “Population Tubulin-Different-Phenotype (%)” value [1] of the same compound?
Answer: 33%

Question: And the “Total Cell Count” value [1]?
Answer: 276

Question: And the “Population Apoptotic (%)” value [2]?
Answer: 42%

Question: And the “Population Healthy Nuclei (%)” value [2]?
Answer: 75%

Question: What about the “Population Hoechst High Intensity Objects (%)” value [2] of the same compound?
Answer: 9%

Question: And the “Population Mitochondria Different-Phenotype (%)” value [2]?
Answer: 69%

Question: And the “Population Mitotic Cells (%)” value [2]?
Answer: 57%

Question: And the “Population Normal (%)” value [2]?
Answer: 90%

Question: And the “Population Pyknosed Nuclei (%)” value [2]?
Answer: 17%

Question: What about the “Population Tubulin-Different-Phenotype (%)” value [2] of the same compound?
Answer: 24%

Question: And the “Total Cell Count” value [2]?
Answer: 294

Question: And the “Population Apoptotic (%)” value [3]?
Answer: 42%

Question: And the “Population Fragmented Nuclei (%)” value [3]?
Answer: 7%

Question: And the “Population Healthy Nuclei (%)” value [3]?
Answer: 82%

Question: And the “Population Hoechst High Intensity Objects (%)” value [3]?
Answer: 10%

Question: What about the “Population Membrane Permeable-Phenotype (%)” value [3] of the same compound?
Answer: 0%

Question: What about the “Population Mitochondria Different-Phenotype (%)” value [3] of the same compound?
Answer: 47%

Question: And the “Population Mitotic Cells (%)” value [3]?
Answer: 57%

Question: And the “Population Normal (%)” value [3]?
Answer: 89%

Question: And the “Population Pyknosed Nuclei (%)” value [3]?
Answer: 10%

Question: And the “Population Tubulin-Different-Phenotype (%)” value [3]?
Answer: 40%

Question: And the “Total Cell Count” value [3]?
Answer: 409

Question: And the “Population Apoptotic (%)” value [4]?
Answer: 45%

Question: What about the “Population Healthy Nuclei (%)” value [4] of the same compound?
Answer: 75%

Question: What about the “Population Hoechst High Intensity Objects (%)” value [4] of the same compound?
Answer: 7%

Question: What about the “Population Mitochondria Different-Phenotype (%)” value [4] of the same compound?
Answer: 70%

Question: And the “Population Mitotic Cells (%)” value [4]?
Answer: 54%

Question: And the “Population Normal (%)” value [4]?
Answer: 92%

Question: What about the “Population Pyknosed Nuclei (%)” value [4] of the same compound?
Answer: 17%

Question: What about the “Population Tubulin-Different-Phenotype (%)” value [4] of the same compound?
Answer: 39%

Question: And the “Total Cell Count” value [4]?
Answer: 288

Question: And the “Population Apoptotic (%)” value [5]?
Answer: 36%

Question: And the “Population Fragmented Nuclei (%)” value [5]?
Answer: 8%

Question: What about the “Population Healthy Nuclei (%)” value [5] of the same compound?
Answer: 78%

Question: And the “Population Hoechst High Intensity Objects (%)” value [5]?
Answer: 2%

Question: And the “Population Membrane Permeable-Phenotype (%)” value [5]?
Answer: 1%

Question: And the “Population Mitochondria Different-Phenotype (%)” value [5]?
Answer: 30%

Question: What about the “Population Mitotic Cells (%)” value [5] of the same compound?
Answer: 63%

Question: What about the “Population Normal (%)” value [5] of the same compound?
Answer: 97%

Question: What about the “Population Pyknosed Nuclei (%)” value [5] of the same compound?
Answer: 12%

Question: And the “Population Tubulin-Different-Phenotype (%)” value [5]?
Answer: 21%

Question: What about the “Total Cell Count” value [5] of the same compound?
Answer: 368

Question: And the “Population Apoptotic (%)” value [6]?
Answer: 40%

Question: What about the “Population Fragmented Nuclei (%)” value [6] of the same compound?
Answer: 7%

Question: And the “Population Healthy Nuclei (%)” value [6]?
Answer: 83%

Question: And the “Population Hoechst High Intensity Objects (%)” value [6]?
Answer: 6%

Question: What about the “Population Membrane Permeable-Phenotype (%)” value [6] of the same compound?
Answer: 0%

Question: And the “Population Mitochondria Different-Phenotype (%)” value [6]?
Answer: 36%

Question: And the “Population Mitotic Cells (%)” value [6]?
Answer: 60%

Question: What about the “Population Normal (%)” value [6] of the same compound?
Answer: 93%

Question: What about the “Population Pyknosed Nuclei (%)” value [6] of the same compound?
Answer: 9%

Question: And the “Population Tubulin-Different-Phenotype (%)” value [6]?
Answer: 13%

Question: And the “Total Cell Count” value [6]?
Answer: 413

Question: And the “Population Apoptotic (%)” value [7]?
Answer: 33%

Question: What about the “Population Fragmented Nuclei (%)” value [7] of the same compound?
Answer: 15%

Question: And the “Population Healthy Nuclei (%)” value [7]?
Answer: 76%

Question: And the “Population Hoechst High Intensity Objects (%)” value [7]?
Answer: 5%

Question: What about the “Population Membrane Permeable-Phenotype (%)” value [7] of the same compound?
Answer: 0%

Question: What about the “Population Mitochondria Different-Phenotype (%)” value [7] of the same compound?
Answer: 29%

Question: And the “Population Mitotic Cells (%)” value [7]?
Answer: 66%

Question: What about the “Population Normal (%)” value [7] of the same compound?
Answer: 94%

Question: What about the “Population Pyknosed Nuclei (%)” value [7] of the same compound?
Answer: 8%

Question: And the “Population Tubulin-Different-Phenotype (%)” value [7]?
Answer: 31%

Question: What about the “Total Cell Count” value [7] of the same compound?
Answer: 550

Question: And the “Population Apoptotic (%)” value [8]?
Answer: 51%

Question: What about the “Population Fragmented Nuclei (%)” value [8] of the same compound?
Answer: 7%

Question: What about the “Population Healthy Nuclei (%)” value [8] of the same compound?
Answer: 80%

Question: And the “Population Mitochondria Different-Phenotype (%)” value [8]?
Answer: 47%

Question: And the “Population Mitotic Cells (%)” value [8]?
Answer: 48%

Question: What about the “Population Pyknosed Nuclei (%)” value [8] of the same compound?
Answer: 12%

Question: What about the “Population Tubulin-Different-Phenotype (%)” value [8] of the same compound?
Answer: 22%

Question: And the “Total Cell Count” value [8]?
Answer: 392

Question: What about the “Population Apoptotic (%)” value [9] of the same compound?
Answer: 27%

Question: What about the “Population Fragmented Nuclei (%)” value [9] of the same compound?
Answer: 17%

Question: And the “Population Healthy Nuclei (%)” value [9]?
Answer: 76%

Question: What about the “Population Hoechst High Intensity Objects (%)” value [9] of the same compound?
Answer: 1%

Question: And the “Population Membrane Permeable-Phenotype (%)” value [9]?
Answer: 1%

Question: And the “Population Mitochondria Different-Phenotype (%)” value [9]?
Answer: 17%

Question: And the “Population Mitotic Cells (%)” value [9]?
Answer: 72%

Question: What about the “Population Normal (%)” value [9] of the same compound?
Answer: 98%

Question: And the “Population Pyknosed Nuclei (%)” value [9]?
Answer: 6%

Question: What about the “Population Tubulin-Different-Phenotype (%)” value [9] of the same compound?
Answer: 10%

Question: And the “Total Cell Count” value [9]?
Answer: 718

Question: And the “Population Apoptotic (%)” value [10]?
Answer: 34%

Question: And the “Population Fragmented Nuclei (%)” value [10]?
Answer: 14%

Question: And the “Population Healthy Nuclei (%)” value [10]?
Answer: 78%

Question: And the “Population Hoechst High Intensity Objects (%)” value [10]?
Answer: 2%

Question: And the “Population Membrane Permeable-Phenotype (%)” value [10]?
Answer: 0%

Question: What about the “Population Mitochondria Different-Phenotype (%)” value [10] of the same compound?
Answer: 22%

Question: And the “Population Mitotic Cells (%)” value [10]?
Answer: 65%

Question: And the “Population Normal (%)” value [10]?
Answer: 97%

Question: What about the “Population Tubulin-Different-Phenotype (%)” value [10] of the same compound?
Answer: 6%

Question: And the “Total Cell Count” value [10]?
Answer: 595

Question: And the “Population Apoptotic (%)” value [11]?
Answer: 25%

Question: What about the “Population Fragmented Nuclei (%)” value [11] of the same compound?
Answer: 14%

Question: And the “Population Healthy Nuclei (%)” value [11]?
Answer: 78%

Question: What about the “Population Hoechst High Intensity Objects (%)” value [11] of the same compound?
Answer: 4%

Question: And the “Population Membrane Permeable-Phenotype (%)” value [11]?
Answer: 0%

Question: What about the “Population Mitochondria Different-Phenotype (%)” value [11] of the same compound?
Answer: 23%

Question: What about the “Population Mitotic Cells (%)” value [11] of the same compound?
Answer: 74%

Question: What about the “Population Normal (%)” value [11] of the same compound?
Answer: 95%

Question: What about the “Population Pyknosed Nuclei (%)” value [11] of the same compound?
Answer: 7%

Question: And the “Population Tubulin-Different-Phenotype (%)” value [11]?
Answer: 17%

Question: And the “Total Cell Count” value [11]?
Answer: 753

Question: What about the “Population Apoptotic (%)” value [12] of the same compound?
Answer: 36%

Question: And the “Population Healthy Nuclei (%)” value [12]?
Answer: 77%

Question: And the “Population Hoechst High Intensity Objects (%)” value [12]?
Answer: 3%

Question: What about the “Population Mitochondria Different-Phenotype (%)” value [12] of the same compound?
Answer: 32%

Question: What about the “Population Mitotic Cells (%)” value [12] of the same compound?
Answer: 63%

Question: And the “Population Normal (%)” value [12]?
Answer: 96%

Question: And the “Population Pyknosed Nuclei (%)” value [12]?
Answer: 8%

Question: And the “Population Tubulin-Different-Phenotype (%)” value [12]?
Answer: 15%

Question: What about the “Total Cell Count” value [12] of the same compound?
Answer: 576

— ChEMBL document CHEMBL5058577, “EUbOPEN Chemogenomics Library 2 (Multiplex)” (2022)
